This is an account of results in paper PMC12416921 (RSC Medicinal Chemistry, 2025).

The test system of the series is A549 human cancer cell line. Nature of the series: A549 differential cytotoxicity. It counts as cell-based. The following applies: for HCR (hypoxia cytotoxicity ratio): A549, oxic vs anoxic IC50, 4 h incubation then 48 h oxic exposure; for IC50: Homo sapiens. A digest of the protocol:
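A549 cells plated at 6000/well in MEM-alpha with 10% FBS and 0.02 mM 2′-deoxycytidine, attached 2 h. Anoxic arm in a Coy chamber with preconditioned medium and degassed plates; normoxic arm at 95% air/5% CO2. Final 50 μg mL−1 to 5 pg mL−1, duplicate wells. 4 h exposure, then 48 h aerobic without media change.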

Setting [1] is: A549, read-out: IC50 [anoxic] (μM) ± SEM.
Setting [2] is: A549, read-out: IC50 [oxic] (μM) ± SEM.

Read-outs that look alike come from different tables or passages of the source.

For the molecule `COc1cc(C2=CCCc3c2ccc(OC)c3OC(C)c2cnc([N+](=O)[O-])n2C)cc(OC)c1OC` (stereo not drawn) [KGP291 (16), 5-(1-((2-Methoxy-5-(3,4,5-trimethoxyphenyl)-7,8-dihydronaphthalen-1-yl)oxy)ethyl)-1-methyl-2-nitro-1H-imidazole], the “HCR (hypoxia cytotoxicity ratio)” value is reported as 7.6. The IC50 (commonly the midpoint of a concentration-inhibition curve) under setting [1] worked out at 0.05 ± 0.004 µM. In addition, the IC50 under setting [2] was 0.38 ± 0.03 µM.
`COc1cc(C2=CCCc3c2ccc(OC)c3OCc2ccc([N+](=O)[O-])s2)cc(OC)c1OC` [KGP24 (12), 2-(((2-Methoxy-5-(3,4,5-trimethoxyphenyl)-7,8-dihydronaphthalen-1-yl)oxy)methyl)-5-nitrothiophene]: the “HCR (hypoxia cytotoxicity ratio)” value amounted to 1.0. Also, the IC50 under setting [1] stood at 0.48 ± 0.04 µM. Moreover, the IC50 under setting [2] amounted to 0.46 ± 0.05 µM.
The corresponding values for `COc1cc(C2=CCCc3c2ccc(OC)c3OC(C)c2ccc([N+](=O)[O-])s2)cc(OC)c1OC` (stereo not drawn) [KGP25 (13), 2-(1-((2-Methoxy-5-(3,4,5-trimethoxyphenyl)-7,8-dihydronaphthalen-1-yl)oxy)ethyl)-5-nitrothiophene] are 11.0, 0.25 ± 0.08 µM and 2.74 ± 1.13 µM.
Regarding `COc1cc(C2=CCCCc3c2ccc(OC)c3OC(C)c2ccc([N+](=O)[O-])s2)cc(OC)c1OC` (stereo not drawn) [KGP304 (20), 2-(1-((3-Methoxy-9-(3,4,5-trimethoxyphenyl)-6,7-dihydro-5H-benzo[7]annulen-4-yl)oxy)ethyl)-5-nitrothiophene], the “HCR (hypoxia cytotoxicity ratio)” value came out at 6.0. Further, the IC50 under setting [1] is 0.38 ± 0.12 µM. In addition, the IC50 under setting [2] is 2.27 ± 1.01 µM.
With `COc1cc(C2=CCCCc3c2ccc(OC)c3OC(C)c2cnc([N+](=O)[O-])n2C)cc(OC)c1OC` (stereo not drawn) [KGP292 (22), 5-(1-((3-Methoxy-9-(3,4,5-trimethoxyphenyl)-6,7-dihydro-5H-benzo[7]annulen-4-yl)oxy)ethyl)-1-methyl-2-nitro-1H-imidazole], the “HCR (hypoxia cytotoxicity ratio)” value was 4.8. Besides, the IC50 under setting [1] amounted to 0.14 ± 0.04 µM. Moreover, the half-maximal inhibitory concentration (IC50) under setting [2] amounted to 0.67 ± 0.13 µM.
The corresponding values for `COc1ccc2c(C(=O)c3cc(OC)c(OC)c(OC)c3)c(-c3ccc(OC)c(OCc4ccc([N+](=O)[O-])s4)c3)[nH]c2c1` [KGP311 (23), (6-Methoxy-2-(4-methoxy-3-((5-nitrothiophen-2-yl)methoxy)phenyl)-1H-indol-3-yl)(3,4,5-trimethoxyphenyl)methanone] are 79.7, 0.07 ± 0.04 µM and 5.58 ± 3.59 µM.
The corresponding values for `Nc1n[n+]([O-])c2ccccc2[n+]1[O-]` [TPZ (1), tirapazamine, reference compound] are 8.9, 7.1 µM and 63.5 µM.
In the case of `COc1ccc2c(C(=O)c3cc(OC)c(OC)c(OC)c3)c(-c3ccc(OC)c(OC(C)(C)c4ccc([N+](=O)[O-])s4)c3)[nH]c2c1` [KGP354 (25), (6-Methoxy-2-(4-methoxy-3-((2-(5-nitrothiophen-2-yl)propan-2-yl)oxy)phenyl)-1H-indol-3-yl)(3,4,5-trimethoxyphenyl)methanone], the “HCR (hypoxia cytotoxicity ratio)” value is on record as 79. In addition, under setting [1], the 50% inhibitory concentration (IC50) stood at 0.07 ± 0.02 µM. For the same molecule, under setting [2], the IC50 came to 5.53 ± 2.22 µM.
Consider `COc1cc(C2=CCCc3c2ccc(OC)c3OC(C)(C)c2ccc([N+](=O)[O-])s2)cc(OC)c1OC` [KGP66 (14), 2-(2-((2-Methoxy-5-(3,4,5-trimethoxyphenyl)-7,8-dihydronaphthalen-1-yl)oxy)propan-2-yl)-5-nitrothiophene], for which the “HCR (hypoxia cytotoxicity ratio)” value was found to be 2.6. Moreover, the IC50 under setting [1] worked out at 0.05 ± 0.01 µM. Moreover, the IC50 under setting [2] came to 0.13 ± 0.06 µM.
The corresponding values for `COc1cc(C2=CCCCc3c2ccc(OC)c3OCc2cnc([N+](=O)[O-])n2C)cc(OC)c1OC` [KGP293 (21), 5-(((3-Methoxy-9-(3,4,5-trimethoxyphenyl)-6,7-dihydro-5H-benzo[7]annulen-4-yl)oxy)methyl)-1-methyl-2-nitro-1H-imidazole] are 9.0, 0.04 ± 0.005 µM and 0.36 ± 0.02 µM.
The corresponding values for `COc1cc(C2=CCCc3c2ccc(OC)c3OCc2cnc([N+](=O)[O-])n2C)cc(OC)c1OC` [KGP105 (15), 5-(((2-Methoxy-5-(3,4,5-trimethoxyphenyl)-7,8-dihydronaphthalen-1-yl)oxy)methyl)-1-methyl-2-nitro-1H-imidazole] are 6.2, 0.04 ± 0.003 µM and 0.25 ± 0.02 µM.
The corresponding values for `COc1cc(C2=CCCCc3c2ccc(OC)c3OCc2ccc([N+](=O)[O-])s2)cc(OC)c1OC` [KGP305 (19), 2-(((3-Methoxy-9-(3,4,5-trimethoxyphenyl)-6,7-dihydro-5H-benzo[7]annulen-4-yl)oxy)methyl)-5-nitrothiophene] are 0.2, 0.22 ± 0.09 µM and 0.05 ± 0.005 µM.
In the case of `COc1ccc2c(C(=O)c3cc(OC)c(OC)c(OC)c3)c(-c3ccc(OC)c(OC(C)c4ccc([N+](=O)[O-])s4)c3)[nH]c2c1` (stereo not drawn) [KGP343 (24), (6-Methoxy-2-(4-methoxy-3-(1-(5-nitrothiophen-2-yl)ethoxy)phenyl)-1H-indol-3-yl)(3,4,5-trimethoxyphenyl)methanone], the “HCR (hypoxia cytotoxicity ratio)” value stood at 33.8. In addition, the IC50 under setting [1] stood at 0.12 ± 0.06 µM. In addition, the IC50 under setting [2] turned out to be 4.06 ± 1.89 µM.
